# Data reported in ChEMBL document CHEMBL1141286, “Benzochromenones from the marine crinoid Comantheria rotula inhibit hypoxia-inducible factor-1 (HIF-1) in cell-based reporter assays and differentially suppress the growth of certain tumor cell lines” (J Nat Prod, 2007).
# Activity calls are given as the source filed them. The calls are words filed in the database; no cut-off is given here.
# Columns and labels:
# SK-OV-3 = test: Growth inhibition of human SK-OV3 cells; format: functional
# MDA-MB-435 = test: Growth inhibition of human MDA-MB-435 cells; format: functional
# Hs-578T = test: Growth inhibition of human HS578T cells; format: functional
# SF-268 = test: Growth inhibition of human SF268 cells; format: functional
# SNB-75 = test: Growth inhibition of human SNB75 cells; format: functional
# SN12C = test: Growth inhibition of human SN12C cells; format: functional
# NCI-H322M = test: Growth inhibition of human NCI-H322M cells; format: functional
# NCI-H522 = test: Growth inhibition of human NCI-H522 cells; format: functional
# [1] = Inhibition of 1,10-phenanthroline-induced HIF1 activation in T47D cells by TK-luciferase assay; format: cell-based; conditions: Homo sapiens
# Summary of the method: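 HIF-1 reporter (pHRE-TK-Luc) assays in transfected PC-3 or T47D cells; HIF-1 induced by hypoxia or by the hypoxia mimetic 1,10-phenanthroline (10 μM); compounds at half-log concentrations; luciferase activity measured; IC50 from experiments in triplicate.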
# K562 = test: Growth inhibition of human K562 cells; format: functional
# CAKI-1 = test: Growth inhibition of human CAKI1 cells; format: functional
# T47D [2] = test: Inhibition of 1,10-phenanthroline-induced VEGF protein secretion in human T47D cells at 10 uM after 16 hrs by ELISA; format: functional, cell-based
# Summary of the method: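 T47D cells stimulated with 1,10-phenanthroline, compound at 10 μM; secreted VEGF in conditioned media by ELISA, normalized to cell-lysate protein.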
# MCF7 = test: Growth inhibition of human MCF7 cells; format: functional
# ACHN = test: Growth inhibition of human ACHN cells; format: functional
# HCT-15 = test: Growth inhibition of human HCT15 cells; format: functional
# SR = test: Growth inhibition of human SR cells; format: functional
# 786-0 = test: Growth inhibition of human 786-0 cells; format: functional
# SW-620 = test: Growth inhibition of human SW620 cells; format: functional
# SNB-19 = test: Growth inhibition of human SNB19 cells; format: functional
# U-251 = test: Growth inhibition of human U251 cells; format: functional
# SK-MEL-28 = test: Growth inhibition of human SK-MEL28 cells; format: functional
# MDA-MB-231 = test: Growth inhibition of human MDA-MB-231 cells; format: functional
# UACC-62 = test: Growth inhibition of human UACC62 cells; format: functional
# [3] = Growth inhibition of human OVACAR3 cells; format: functional
# HCT-116 = test: Growth inhibition of human HCT116 cells; format: functional
# NCI/ADR-RES = test: Growth inhibition of human NCI/ADR-RES cells; format: functional
# HOP-92 = test: Growth inhibition of human HOP92 cells; format: functional
# UO-31 = test: Growth inhibition of human UO31 cells; format: functional
# COLO 205 = test: Growth inhibition of human COLO205 cells; format: functional
# KM12 = test: Growth inhibition of human KM12 cells; format: functional
# PC-3 = test: Growth inhibition of human PC3 cells; format: functional
# BT-549 = test: Growth inhibition of human BT549 cells; format: functional
# OVCAR-5 = test: Growth inhibition of human OVACAR5 cells; format: functional
# SF-295 = test: Growth inhibition of human SF295 cells; format: functional
# CCRF-CEM = test: Growth inhibition of human CCRF-CEM cells; format: functional
# NCI-H23 = test: Growth inhibition of human NCI-H23 cells; format: functional
# LOX IMVI = test: Growth inhibition of human LOXIMVI cells; format: functional
# DU-145 = test: Growth inhibition of human DU145 cells; format: functional
# T47D [4] = test: Growth inhibition of human T47D cells; format: functional
# A549 = test: Growth inhibition of human A549 cells; format: functional
# [5] = read-out: Log LC50 (the source's name) (converted)
structure (smiles),measurement,setting,value
COc1cc(O)cc2cc3oc(C)cc(=O)c3c(O)c12,GI50,SK-OV-3,31.6 µM
same,LC50,SK-OV-3,> 100 µM
same,TGI,SK-OV-3; read-out: Log TGI (converted),> 100 µM
same,GI50,MDA-MB-435,27.5 µM
same,LC50,MDA-MB-435,> 100 µM
same,TGI,MDA-MB-435; read-out: Log TGI (converted),> 100 µM
same,GI50,Hs-578T,0.589 µM
same,LC50,Hs-578T,> 100 µM
same,GI50,SF-268,30.2 µM
same,LC50,SF-268,> 100 µM
same,TGI,SF-268; read-out: Log TGI (converted),> 100 µM
same,GI50,SNB-75,46.8 µM
same,LC50,SNB-75,> 100 µM
same,TGI,SNB-75; read-out: Log TGI (converted),> 100 µM
same,GI50,SN12C,32.4 µM
same,LC50,SN12C,> 100 µM
same,TGI,SN12C; read-out: Log TGI (converted),> 100 µM
same,GI50,NCI-H322M,26.9 µM
same,CC50,NCI-H322M; [5],> 100 µM
same,TGI,NCI-H322M; read-out: Log TGI (converted),95.5 µM
same,GI50,NCI-H522,2.19 µM
same,CC50,NCI-H522; [5],93.3 µM
same,TGI,NCI-H522; read-out: Log TGI (converted),22.9 µM
same,IC50,[1],0.9 µM
same,GI50,K562,14.8 µM
same,CC50,K562; [5],> 100 µM
same,TGI,K562; read-out: Log TGI (converted),49 µM
same,GI50,CAKI-1,42.7 µM
same,LC50,CAKI-1,> 100 µM
same,TGI,CAKI-1; read-out: Log TGI (converted),> 100 µM
same,Activity,T47D [2],inactive
same,GI50,MCF7,31.6 µM
same,LC50,MCF7,> 100 µM
same,TGI,MCF7; read-out: Log TGI (converted),> 100 µM
same,GI50,ACHN,17 µM
same,CC50,ACHN; [5],> 100 µM
same,TGI,ACHN; read-out: Log TGI (converted),> 100 µM
same,GI50,HCT-15,23.4 µM
same,CC50,HCT-15; [5],> 100 µM
same,TGI,HCT-15; read-out: Log TGI (converted),70.8 µM
same,GI50,SR,15.1 µM
same,CC50,SR; [5],> 100 µM
same,TGI,SR; read-out: Log TGI (converted),41.7 µM
same,GI50,786-0,20 µM
same,LC50,786-0,> 100 µM
same,TGI,786-0; read-out: Log TGI (converted),50.1 µM
same,GI50,SW-620,0.295 µM
same,CC50,SW-620; [5],> 100 µM
same,TGI,SW-620; read-out: Log TGI (converted),17 µM
same,GI50,SNB-19,32.4 µM
same,LC50,SNB-19,> 100 µM
same,TGI,SNB-19; read-out: Log TGI (converted),> 100 µM
same,GI50,U-251,33.1 µM
same,LC50,U-251,> 100 µM
same,TGI,U-251; read-out: Log TGI (converted),> 100 µM
same,GI50,SK-MEL-28,24 µM
same,CC50,SK-MEL-28; [5],> 100 µM
same,TGI,SK-MEL-28; read-out: Log TGI (converted),63.1 µM
same,GI50,MDA-MB-231,17.8 µM
same,LC50,MDA-MB-231,> 100 µM
same,TGI,MDA-MB-231; read-out: Log TGI (converted),> 100 µM
same,GI50,UACC-62,29.5 µM
same,"LC50 (lethal concentration, 50% cell kill)",UACC-62,> 100 µM
same,TGI,UACC-62; read-out: Log TGI (converted),> 100 µM
same,GI50,[3],> 100 µM
same,CC50,[3]; [5],22.4 µM
same,TGI,[3]; read-out: Log TGI (converted),91.2 µM
same,GI50,HCT-116,14.5 µM
same,CC50,HCT-116; [5],63.1 µM
same,TGI,HCT-116; read-out: Log TGI (converted),30.2 µM
same,GI50,NCI/ADR-RES,22.4 µM
same,LC50 (concentration killing 50% of cells),NCI/ADR-RES,> 100 µM
same,TGI,NCI/ADR-RES; read-out: Log TGI (converted),> 100 µM
same,GI50,HOP-92,30.9 µM
same,CC50,HOP-92; [5],> 100 µM
same,TGI,HOP-92; read-out: Log TGI (converted),> 100 µM
same,GI50,UO-31,5.13 µM
same,LC50,UO-31,> 100 µM
same,TGI,UO-31; read-out: Log TGI (converted),37.2 µM
same,GI50,COLO 205,20.4 µM
same,CC50,COLO 205; [5],> 100 µM
same,TGI,COLO 205; read-out: Log TGI (converted),55 µM
same,GI50,KM12,18.6 µM
same,CC50,KM12; [5],85.1 µM
same,TGI,KM12; read-out: Log TGI (converted),39.8 µM
same,GI50,PC-3,32.4 µM
same,LC50,PC-3,> 100 µM
same,TGI,PC-3; read-out: Log TGI (converted),> 100 µM
same,GI50,BT-549,20.4 µM
same,LC50,BT-549,> 100 µM
same,TGI,BT-549; read-out: Log TGI (converted),> 100 µM
same,GI50,OVCAR-5,46.8 µM
same,LC50,OVCAR-5,> 100 µM
same,TGI,OVCAR-5; read-out: Log TGI (converted),> 100 µM
same,GI50,SF-295,30.2 µM
same,LC50,SF-295,> 100 µM
same,TGI,SF-295; read-out: Log TGI (converted),> 100 µM
same,GI50,CCRF-CEM,30.2 µM
same,LC50,CCRF-CEM,> 100 µM
same,TGI,CCRF-CEM; read-out: Log TGI (converted),100 µM
same,GI50,NCI-H23,24.5 µM
same,CC50,NCI-H23; [5],> 100 µM
same,TGI,NCI-H23; read-out: Log TGI (converted),83.2 µM
same,GI50,LOX IMVI,18.2 µM
same,LC50,LOX IMVI,> 100 µM
same,TGI,LOX IMVI; read-out: Log TGI (converted),52.5 µM
same,GI50,DU-145,21.9 µM
same,CC50,DU-145; [5],> 100 µM
same,TGI,DU-145; read-out: Log TGI (converted),70.8 µM
same,GI50,T47D [4],17.8 µM
same,LC50,T47D [4],> 100 µM
same,TGI,T47D [4]; read-out: Log TGI (converted),> 100 µM
same,GI50,A549,29.5 µM
same,CC50,A549; [5],> 100 µM
same,TGI,A549; read-out: Log TGI (converted),> 100 µM
